# Screening data: PubChem, several laboratories
# Platelet DG rel = platelet dense granule release activity; AID 1663; human platelet-rich plasma, SFLLRN dense granule ATP release, luminescence; hit rate 0.22% among 300,000; inhibition, %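 (compounds screened at 7.5 µM in platelet-rich plasma)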;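 active means mean replicate score, as percent of positive control, at or above 50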
# TAAR1 antag = human TAAR1 antagonism. hit rate 1.5% among 360,000. AID 624466. Q96RJ0. inhibition, % at 3 µM. CHO RD-HGA16 TAAR1, Fluo-8 calcium fluorescence, antagonist;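 active means inhibition above a per-plate cutoff, the mean inhibition of test compounds on that plate plus 3 SD, cut at about 49% in these data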;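 further: 0% = DMSO plus EC80 beta-PEA response and 100% = DMSO alone without agonist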
# Target sequence (Q96RJ0 whole entry, looked up): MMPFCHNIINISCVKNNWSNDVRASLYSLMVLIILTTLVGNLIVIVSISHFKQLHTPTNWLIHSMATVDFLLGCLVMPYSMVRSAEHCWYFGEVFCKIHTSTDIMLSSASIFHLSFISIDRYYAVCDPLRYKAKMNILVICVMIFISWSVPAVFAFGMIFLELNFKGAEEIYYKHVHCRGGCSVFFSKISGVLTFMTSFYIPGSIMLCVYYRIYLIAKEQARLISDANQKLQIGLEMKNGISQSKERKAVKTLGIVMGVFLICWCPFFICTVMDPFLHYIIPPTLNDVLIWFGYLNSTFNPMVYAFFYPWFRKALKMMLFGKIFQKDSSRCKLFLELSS
#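 Test system – hTAAR1-expressing CHO RD-HGA16 cells, Gα16-coupled · Reagent – β-PEA at EC80 concentration, post-compound challenge · Compound dosing – 3 µM, single point · Timing – 140 s kinetic read after compound, 140 s after agonist · Detection – Fluo-8 intracellular calcium dye fluorescence, real-time kinetic reads · Control set – DMSO and EC80 PEA controls · Repeats – n of 1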
# VLA-4 inh = inhibition in a human VLA-4 binding assay; P13612; VLA-4 expressing cells, ligand binding flow cytometry; inhibition, % (about 7 µM as worked out from the volumes in the protocol); hit rate 0.2% among 330,000; in the data active means inhibition above about 50%
# TAAR1 ag = agonists of human TAAR1; Q96RJ0; activation, % at 3 µM; CHO RD-HGA16 TAAR1, Fluo-8 calcium fluorescence; vehicle wells 0%, saturating PEA agonist 100%; hit rate 0.99% among 360,000; AID 624467;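 active means activation above the mean activation of all test compounds in the run plus 3 SD, cut at about 38% in these data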
#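 Assay system: CHO-derived RD-HGA16 cells with stable Gα16 and human TAAR1; timing: 17-24 h seeding, 75 min 37 °C dye, 30 min RT; read-out: % activation from peak over basal fluorescence ratio, DMSO-to-PEA scaled; measured by: kinetic Fluo-8 calcium fluorescence; benchmarks: low control DMSO, high control PEA (EC100); doses: 3 µM single concentration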
# Rce1 inh = blocks yeast Ras-converting enzyme; Q03530; yeast membranes, quenched prenylated peptide cleavage fluorescence; calls only; hit rate 0.27% among 290,000; AID 2563;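 active means fall in fluorescence gain of 50% or more versus controls, with final raw signal at or below 3038400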;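 further: plate controls were neutral control wells for no effect and wells lacking membranes for full effect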
# Target sequence (Q03530 whole entry, looked up): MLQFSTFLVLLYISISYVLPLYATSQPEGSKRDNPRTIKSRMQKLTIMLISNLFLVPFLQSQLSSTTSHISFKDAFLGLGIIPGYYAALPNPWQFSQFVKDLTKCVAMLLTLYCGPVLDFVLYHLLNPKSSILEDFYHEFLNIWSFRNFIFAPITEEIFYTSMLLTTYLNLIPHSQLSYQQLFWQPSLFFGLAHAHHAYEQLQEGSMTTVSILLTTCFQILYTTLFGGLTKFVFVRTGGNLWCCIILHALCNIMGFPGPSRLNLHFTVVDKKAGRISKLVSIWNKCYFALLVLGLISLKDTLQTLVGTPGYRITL
# TAAR1 ag confirm = human TAAR1 agonism, confirmed; activation, % at 3 µM; shares compounds with TAAR1 ag; hit rate 82% among 2,400; CHO RD-HGA16 TAAR1, Fluo-8 calcium fluorescence; scaled: DMSO 0%, maximal phenethylamine 100%;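 active means activation above a cutoff set at the run's mean compound activation plus 3 SD, cut at about 39% in these data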
# Ga16 ag counter = nonselective agonism, TAAR1 counter-screen; CHO-Ga16 parental, Fluo-8 calcium fluorescence; normalized to maximal ATP response, DMSO zero; hit rate 50% among 2,400; shares compounds with TAAR1 ag; activation, % at 3 µM;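 active means activation above the run cutoff, the mean activation over all tested wells plus 3 SD, cut at about 12% in these data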;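 further: 0% = DMSO wells and 100% = maximal ATP response on the peak over basal ratio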
# TAAR1 desens = counter-screen for human TAAR1 agonists: agonists that desensitize TAAR1; shares compounds with TAAR1 ag; CHO RD-HGA16 hTAAR1, Fluo-8 calcium, beta-PEA response inhibition; inhibition, % at 3 µM; hit rate 46% among 2,400; AID 651951;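 active means inhibition above the run cutoff, the mean inhibition of all test compounds plus 3 SD, cut at about 49% in these data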;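 further: beta-PEA stimulus applied at its EC80; loss of beta-PEA calcium signal after compound pretreatment read as receptor desensitization; 0% = DMSO with beta-PEA at EC80 and 100% = DMSO alone without agonist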
# Ga16 antag count = counter-screen for TAAR1 agonists: nonselective Ga16 antagonists | shares compounds with TAAR1 ag | CHO-Ga16 ATP-induced calcium, Fluo-8 fluorescence | inhibition, % at 3 µM | hit rate 39% among 2,400 | AID 651952;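 active means inhibition above the plate's mean compound inhibition plus 3 SD, computed per plate, cut at about 22% in these data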;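 further: 0% = EC80 ATP with DMSO and 100% = DMSO wells without ATP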
# * hit, by the source's call; i = inactive; / = no result given; ! = not confirmed by another sample. An excerpt weighted towards active compounds, which were near 2.6% of everything screened.
SMILES,Platelet DG rel,TAAR1 antag,VLA-4 inh,TAAR1 ag,Rce1 inh,TAAR1 ag confirm,Ga16 ag counter,TAAR1 desens,Ga16 antag count
CCCC[C@H](CN(N=O)[C@@H](Cc1ccccc1)CN(C)N=O)N(CCc1ccccc1)N=O,0,24,/,57*,i,64*,0,23,14
O=C(NCCn1cc(SCc2ccc(F)cc2)c2ccccc21)c1ccccc1F,0,/,0,/,i,/,/,/,/
COC(C[C@@H]1O[C@H]1[C@H](O)[C@@H](C)OCc1ccccc1)OC,-10,/,28,/,i,/,/,/,/
COc1ccc(CC(N)c2csc(Nc3nccc(C(F)(F)F)n3)n2)cc1 (stereo not drawn),/,22,/,52*,/,53*,21*,28,23*
CS(=O)(=O)Nc1ccccc1C(=O)Nc1cc(Cl)cc(Cl)c1,-5,23,8,15,i,/,/,/,/
O=C(Nc1cccnc1)c1cc(Br)c(Br)s1,-19,48,10,91*,i,75*,59*,50*,23*
Cc1ccc(S(=O)(=O)N2CCC(C(=O)N3CC(C)OC(C)C3)CC2)cc1 (stereo not drawn),-4,3,11,0,i,/,/,/,/
NC(=S)N/N=C/c1ccc2cccc(OCc3ccccc3)c2n1,4,29,4,5,i,/,/,/,/
CC(C)(C)[C@@H]1CCC(=O)N(CC[C@H](Sc2ccccc2)c2ccccc2)CC1,8,42,9,13,i,/,/,/,/
CC(C)c1ccc(NC(=O)Nc2nc(C(N)C3CCCCC3)cs2)cc1 (stereo not drawn),/,6,/,55*,/,42*,29*,33,46*
Cc1ccc(S(=O)(=O)n2nc(OC(=O)c3ccccc3F)cc2N)cc1,-1,17,5,65*,i,73*,46*,30,11
Oc1c(C=Nc2cccc3cccnc23)sc2ccccc12,23,94*,i,130*,i,39*,69*,58*,69*
Oc1ccc(C[C@@H]2CNCCN2CCC23CC4CC(CC(C4)C2)C3)cc1,7,5,17,48*,i,62*,31*,41,42*
NC(Cc1ccc(Cl)cc1)c1csc(Nc2nccc(C(F)(F)F)n2)n1 (stereo not drawn),/,38,/,55*,/,88*,62*,74*,73*
CC(C)(C)c1ccc(C(=O)OCC(=O)Nc2cccc(S(=O)(=O)NC3=NCCC3)c2)cc1,/,0,/,9,/,/,/,/,/
COc1ccc(CC(=O)Nc2ccc(NC(=O)c3ccccc3F)cc2)cc1,15,99*,-4,109*,i,60*,35*,42,16
CCc1ccc(Nc2cc(=O)n(C3CCCCC3)c(=O)[nH]2)cc1,-3,44,23,79*,i,108*,50*,81*,32*
Cc1cccc(CCNCc2c(C(=O)O)c(C)n(-c3ccccc3)c2C)c1,2,6,2,58*,i,78*,1,44,3
CCOC(=O)N1CCN(C(=O)CCN2C(=O)/C(=C\c3cccc(OC)c3)SC2=S)CC1,-5,12,0,4,i,/,/,/,/
CCCCOc1ccc(CSC(=N)N)cc1Cl,-13,1,15,100*,i,109*,55*,61*,27*
N#CCCN(CCCN1CCOCC1)CN1C(=O)c2ccccc2C1=O,/,-17,/,1,/,/,/,/,/
COc1ccc(CCNCc2ccccc2N2CCCC2)cc1,/,-11,6,11,i,/,/,/,/
CCCN1CCN(CCCNC(=O)C(CC)n2nc(C)n3c(cc4occc43)c2=O)CC1 (stereo not drawn),-1,-13,3,2,i,/,/,/,/
CCN(Cc1ccccc1)S(=O)(=O)c1ccc(OC)cc1,5,7,8,-2,i,/,/,/,/
Cc1cc(=O)oc2cc(OCC(=O)N3CCN(C(=O)C4COc5ccccc5O4)CC3)ccc12 (stereo not drawn),-13,16,7,7,i,/,/,/,/
SMILES,Platelet DG rel,TAAR1 antag,VLA-4 inh,TAAR1 ag,Rce1 inh,TAAR1 ag confirm,Ga16 ag counter,TAAR1 desens,Ga16 antag count
COc1ccc(-c2cc3nc4n(c(=O)c3s2)CCC4)cc1,23,3,-5,1,i,/,/,/,/
Cc1ccc(Cl)c(OCC(=O)NC2CCN(Cc3ccccc3)CC2)c1,1,-8,1,1,i,/,/,/,/
O=C1C(Cl)=C(NCC2CCCO2)C(=O)N1CCc1ccccc1 (stereo not drawn),4,13,4,74*,i,52*,2,9,8
COC(=O)C1CN(C(=O)c2cccc(OC(F)F)c2)c2ccccc2O1 (stereo not drawn),-9,-8,-3,12,i,/,/,/,/
Nc1sc2c(c1C(=O)NCCc1ccccc1)CCCC2,/,64*,/,76*,/,90*,2,79*,8
O=C(COC(=O)/C=C/c1ccccc1Cl)NC1CCCCCC1,-4,53*,-1,49*,/,24,5,33,11
COCC(=O)N[C@H]1C=C[C@@H](CC(=O)NCc2ccccc2OC)O[C@@H]1CO,/,0,/,1,/,/,/,/,/
CCCCCc1c(-c2ccccc2)ncn1CCc1ccccc1OC,/,7,/,13,/,/,/,/,/
O=C(Nc1ccc(F)c(Cl)c1)c1cc(C2CCCCN2C(=O)c2cccs2)on1 (stereo not drawn),/,-10,/,1,/,/,/,/,/
COc1ccc(C(=O)O/N=C2\C(=O)N(C)c3ccccc32)cc1,3,-10,15,11,/,/,/,/,/
C/C(=N/NC(=O)c1ccncc1)c1cc2ccc(O)cc2oc1=O,/,19,0,90*,/,134*,153*,6,11
O=C(NS(=O)(=O)Nc1ccccn1)c1c[nH]c2ccccc12,16,-9,-4,4,i,/,/,/,/
O=C(Nc1ccccc1)Nc1nnc(Cc2ccc(F)cc2)s1,-4,-23,-4,12,i,/,/,/,/
O=C(NC1CCCc2ccccc21)c1cccc(S(=O)(=O)N2CCN(c3ccccc3)CC2)c1 (stereo not drawn),-6,-5,19,47*,i,30,11,26,21*
O=C(CC(c1ccccc1)c1ccccc1)Nc1ccc(O)cc1,-2,-1,1,2,i,/,/,/,/
CN(C[C@H](Cc1ccccc1)N(C[C@H](Cc1cccc2ccccc12)N(CCc1ccccc1)N=O)N=O)N=O,0,-5,-7,69*!,i,46*,1,5,10
Cc1ccc(-n2nnc3c(=O)n(Cc4cc(C)ccc4C)cnc32)cc1,-3,95*,1,43*,i,71*,35*,87*,53*
